According to ChEMBL document CHEMBL1126035, “Selective beta 3-adrenergic agonists of brown adipose tissue and thermogenesis. 1. [4-[2-[(2-Hydroxy-3-phenoxypropyl)amino]ethoxy]phenoxy]acetates” (1992):
The source made the active and inactive calls. The calls are words filed in the database; no cut-off is given here.

Columns and labels:
[1] = Ratio of the dose (D500,peroral administration) elevating the rat heart rate to 500 bpm to the GDP ED50.; format: functional
Procedure, shortened: (§1)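 Rats held at 29 °C for 2 weeks, groups of six dosed (sc or po) at the BAT GDP ED50, then at rising multiples of it. Heart rate read 15–30 min after dosing until ≥500 bpm, giving D500; vehicle control group of six. Index = D500 divided by GDP-binding ED50 from cold-adapted rats.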

[2] = target: Beta-3 adrenergic receptor (Rattus norvegicus) (UniProt P26255); test: Inhibition of beta-3 adrenergic receptor GDP binding in rat brown adipose tissue on oral administration relative to isoprenaline; format: tissue-based
Procedure, shortened: (§2)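 Rats cold-adapted at 4 °C for 4 days, then kept at 23 °C for 2 days; next day dosed sc or po in 0.45% aqueous NaCl/0.25% w/v Polysorbate 80, 0.1–10 mg kg-1, n=6 per group. Interscapular BAT taken 1 h later, mitochondria by differential centrifugation, GDP binding measured. Expressed relative to isoprenaline sulfate 1 mg kg-1; ED50 by linear regression.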

[3] = Ratio of the dose (D500,subcutaneous administration) elevating the rat heart rate to 500 bpm to the GDP ED50; format: functional; procedure, shortened: as §1
[4] = target: Beta-3 adrenergic receptor (Rattus norvegicus) (UniProt P26255); test: Dose necessary to produce 50% of the isoprenaline effect to inhibit GDP binding to beta-3 adrenergic receptor in brown adipose tissue(BAT mitochondria) of rats after subcutaneous administration; not active; procedure, shortened: as §2

Chain of Beta-3 adrenergic receptor (Rattus norvegicus) (P26255 whole entry): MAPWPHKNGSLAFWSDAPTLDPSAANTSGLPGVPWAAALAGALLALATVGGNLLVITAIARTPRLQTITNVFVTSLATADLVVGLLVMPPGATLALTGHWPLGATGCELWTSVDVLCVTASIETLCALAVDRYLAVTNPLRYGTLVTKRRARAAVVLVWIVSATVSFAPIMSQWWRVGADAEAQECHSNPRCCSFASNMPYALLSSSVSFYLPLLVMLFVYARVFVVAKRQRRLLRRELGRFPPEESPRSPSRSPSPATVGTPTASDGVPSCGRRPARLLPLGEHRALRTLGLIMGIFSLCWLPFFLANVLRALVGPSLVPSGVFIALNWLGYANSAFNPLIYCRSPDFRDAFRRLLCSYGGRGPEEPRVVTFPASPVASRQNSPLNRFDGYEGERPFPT

Compound: COC(=O)c1ccc(CC(C)NCC(O)c2ccccc2)cc1 (centres undefined)
- SI [1]: > 10
- ED50 [2]: 0.94 mg/kg

Compound: COC(=O)COc1ccc(CC(C)NCC(O)c2cccc(Cl)c2)cc1 (centres undefined)
- SI [1]: > 100
- ED50 [2]: 0.007 mg/kg

Compound: CCOC(=O)COc1ccc(OCCNCC(O)COc2ccccc2)cc1 (centres undefined)
- SI [1]: > 100

Compound: Cl.O=C(O)COc1ccc(OCCNC[C@H](O)COc2ccccc2)cc1
- SI [1]: > 22
- ED50 [2]: 0.45 mg/kg

Compound: O=C(O)COc1ccc(OCCNCC(O)COc2ccccc2)cc1 (centres undefined)
- SI [1]: > 62
- ED50 [2]: 3.5 mg/kg

Compound: CC(C)OC(=O)COc1ccc(OCCNCC(O)COc2ccccc2)cc1 (centres undefined)
- SI [1]: > 10

Compound: COC(=O)COc1cccc(OCCNCC(O)COc2ccccc2)c1 (centres undefined)
- SI [1]: > 10
- ED50 [2]: 5.28 mg/kg

Compound: CC(C)NC[C@H](O)COc1ccc(O)cc1 [PRENALTEROL]
- SI [3]: < 1

Compound: COC(=O)COc1ccc(OCCNCC(O)COc2ccccc2F)cc1.Cl (centres undefined)
- SI [1]: > 100
- ED50 [2]: 0.54 mg/kg

Compound: CC(C)(C)OC(=O)COc1ccc(OCCNCC(O)COc2ccccc2)cc1 (centres undefined)
- SI [1]: > 100
- ED50 [2]: 0.25 mg/kg

Compound: COC(=O)COc1ccc(OCC(C)NCC(O)COc2ccccc2)cc1.O (centres undefined)
- SI [1]: > 10

Compound: COC(=O)COc1ccc(OCCNCC(O)COc2ccccc2)cc1 (centres undefined)
- SI [1]: > 100
- ED50 [2]: 0.12 mg/kg

Compound: COC(=O)COc1ccc(CCNCC(O)COc2ccccc2)cc1 (centres undefined)
- SI [1]: > 100
- ED50 [2]: 0.078 mg/kg

Compound: COC(=O)COc1ccc(C(=O)NCCNCC(O)COc2ccccc2)cc1 (centres undefined)
- ED50 [4]: inactive

Compound: COC(=O)COc1cccc(OCCNCC(O)COc2ccccc2F)c1.Cl (centres undefined)
- SI [1]: > 10
